We go through 31 compounds from ChEMBL document CHEMBL3286189, “Discovery and SAR studies of a novel class of cytotoxic 1,4-disubstituted piperidines via Ugi reaction” (Eur J Med Chem, 2014).

The structures appear in SMILES notation.

Assay type in all cases: functional, cell-based
For one assay, the system named is L1210. As to the kind of experiment: Cytostatic activity against mouse L1210 cells assessed as inhibition of cell proliferation after 48 hrs by coulter counting analysis. As to conditions: Mus musculus, L1210, 48 h. An outline of the steps: (§1)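 Anti-proliferative screen in murine leukemia L1210, human T-lymphocyte CEM and human cervix carcinoma HeLa cultures. The value reported is the IC50, the concentration that inhibits cell proliferation by 50%.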

The next assay concerns CCRF-CEM. As to the kind of experiment: Cytostatic activity against human CEM cells assessed as inhibition of cell proliferation after 72 hrs by coulter counting analysis. As to conditions: Homo sapiens, CCRF-CEM, 72 h. The method in brief: as §1
The test system of another assay is HeLa. As to the kind of experiment: Cytostatic activity against human HeLa cells assessed as inhibition of cell proliferation after 72 hrs by coulter counting analysis. As to conditions: Homo sapiens, HeLa, 72 h. The method in brief:
as §1

A word on the IC50: it is the concentration that inhibits the measured activity by half. `COC(=O)C[C@H](NC(=O)OC(C)(C)C)C(=O)N(Cc1ccccc1)C1(C(=O)NCc2ccccc2)CCN(Cc2ccccc2)CC1`: the IC50 turned out to be 18 µM with L1210, 19 µM with CCRF-CEM and 20 µM in the assay on HeLa.
For `C=CCOC(=O)N1CCC(C(=O)NCc2ccccc2)(N(Cc2ccccc2)C(=O)[C@H](CC(=O)OC)NC(=O)OC(C)(C)C)CC1` the same measures were 24 µM, 65 µM and 107 µM.
On the same counts, the results for `COC(=O)C[C@H](NC(=O)OC(C)(C)C)C(=O)N(Cc1ccccc1)C1(C(=O)NCc2ccccc2)CCN(C(=O)OC(C)(C)C)CC1` are 21 µM, 21 µM and 24 µM.
As to `CCCCNC(=O)C1(N(Cc2ccccc2)C(=O)[C@H](CC(=O)OC)NC(=O)OC(C)(C)C)CCN(Cc2ccccc2)CC1`, the IC50 in the assay on L1210 amounted to 24 µM; in the assay on CCRF-CEM it was 28 µM; with HeLa it was 36 µM.
For `COC(=O)C[C@H](NC(=O)OC(C)(C)C)C(=O)N(Cc1ccccc1)C1(C(=O)NC(C)(C)C)CCN(Cc2ccccc2)CC1` the same measures were 23 µM, 24 µM and 21 µM.
For `COC(=O)C[C@H](NC(=O)OC(C)(C)C)C(=O)N(Cc1ccccc1)C1(C(=O)NC2CCCCC2)CCN(Cc2ccccc2)CC1` the same measures were 19 µM, 20 µM and 21 µM.
On the same counts, the results for `COC(=O)CNC(=O)C1(N(Cc2ccccc2)C(=O)[C@H](CC(=O)OC)NC(=O)OC(C)(C)C)CCN(Cc2ccccc2)CC1` are 123 µM, 109 µM and 227 µM.
As for `COC(=O)C[C@H](NC(=O)OC(C)(C)C)C(=O)N(Cc1ccc(F)cc1)C1(C(=O)NCc2ccccc2)CCN(Cc2ccccc2)CC1`, the results for the IC50 in the assay with L1210, with CCRF-CEM and with HeLa were 22 µM, 16 µM and 19 µM, respectively.
As for `COC(=O)C[C@H](NC(=O)OC(C)(C)C)C(=O)N(Cc1cc(OC)c(OC)c(OC)c1)C1(C(=O)NCc2ccccc2)CCN(Cc2ccccc2)CC1`, the figures for the IC50 in the assay on L1210, in the assay with CCRF-CEM and in the assay with HeLa were 31 µM, 23 µM and 22 µM, respectively.
On the same counts, the results for `COC(=O)C[C@H](NC(=O)OC(C)(C)C)C(=O)N(CCNc1ccccc1)C1(C(=O)NCc2ccccc2)CCN(Cc2ccccc2)CC1` are 21 µM, 14 µM and 21 µM.
For `COC(=O)C[C@H](NC(=O)OC(C)(C)C)C(=O)NC1(C(=O)NCc2ccccc2)CCN(Cc2ccccc2)CC1` the same measures were 23 µM, 25 µM and 24 µM.
On the same counts, the results for `COC(=O)C[C@H](NC(=O)OC(C)(C)C)C(=O)N(C)C1(C(=O)NCc2ccccc2)CCN(Cc2ccccc2)CC1` are 17 µM, 20 µM and 11 µM.
In the case of `CCC(C)N(C(=O)[C@H](CC(=O)OC)NC(=O)OC(C)(C)C)C1(C(=O)NCc2ccccc2)CCN(Cc2ccccc2)CC1` (stereo partly drawn), the IC50 in the assay on L1210 worked out at 20 µM; in the assay with CCRF-CEM, 19 µM; in the assay with HeLa, 16 µM.
For `COC(=O)C[C@H](NC(=O)OC(C)(C)C)C(=O)N(C1CC1)C1(C(=O)NCc2ccccc2)CCN(Cc2ccccc2)CC1` the same measures were 14 µM, 6.7 µM and 7.9 µM.
On the same counts, the results for `CC[C@H](C)[C@H](NC(=O)OC(C)(C)C)C(=O)N(Cc1ccccc1)C1(C(=O)NCc2ccccc2)CCN(Cc2ccccc2)CC1` are 4.4 µM, 7.1 µM and 10 µM.
For `CC(C)(C)OC(=O)N[C@@H](Cc1ccc(O)cc1)C(=O)N(Cc1ccccc1)C1(C(=O)NCc2ccccc2)CCN(Cc2ccccc2)CC1` the same measures were 5 µM, 5.2 µM and 23 µM.
Consider `COC(=O)C[C@H](NC(=O)OCc1ccccc1)C(=O)N(Cc1ccccc1)C1(C(=O)NCc2ccccc2)CCN(Cc2ccccc2)CC1`, for which the IC50 with L1210 worked out at 5.8 µM; in the assay with CCRF-CEM, 4.5 µM; in the assay on HeLa, 14 µM.
On the same counts, the results for `COC(=O)C[C@H](NC(=O)OCC1c2ccccc2-c2ccccc21)C(=O)N(Cc1ccccc1)C1(C(=O)NCc2ccccc2)CCN(Cc2ccccc2)CC1` are 5.4 µM, 5.2 µM and 14 µM.
On the same counts, the results for `CC(C)(C)OC(=O)N[C@@H](CC(N)=O)C(=O)N(Cc1ccccc1)C1(C(=O)NCc2ccccc2)CCN(Cc2ccccc2)CC1` are 27 µM, 26 µM and 25 µM.
On the same counts, the results for `CNC(=O)C[C@H](NC(=O)OC(C)(C)C)C(=O)N(Cc1ccccc1)C1(C(=O)NCc2ccccc2)CCN(Cc2ccccc2)CC1` are 94 µM, 63 µM and 84 µM.
As for `CN(C)C(=O)C[C@H](NC(=O)OC(C)(C)C)C(=O)N(Cc1ccccc1)C1(C(=O)NCc2ccccc2)CCN(Cc2ccccc2)CC1`, the IC50 worked out at 76 µM in the assay on L1210, 59 µM in the assay with CCRF-CEM and 68 µM in the assay on HeLa.
For `COC(=O)C[C@H](NC(=O)OC(C)(C)C)C(=O)N(Cc1ccccc1)C1(C(=O)NCc2ccccc2)CCNCC1` the same measures were > 200 µM, 124 µM and > 167 µM.
As for `C=CCOC(=O)N1CCC(C(=O)NCc2ccccc2)(N(Cc2ccccc2)C(=O)[C@@H](N)Cc2ccccc2)CC1`, the IC50 in the assay on L1210 stood at 49 µM; in the assay on CCRF-CEM, 54 µM; in the assay on HeLa it was 63 µM.
On the same counts, the results for `O=C(N[C@@H](Cc1ccccc1)C(=O)N(Cc1ccccc1)C1(C(=O)NCc2ccccc2)CCN(Cc2ccccc2)CC1)Oc1ccccc1` are 3.5 µM, 9 µM and 17 µM.
For `CCC(C)N(C(=O)[C@H](Cc1ccccc1)NC(=O)OC(C)(C)C)C1(C(=O)NCc2ccccc2)CCN(Cc2ccccc2)CC1` (stereo partly drawn) the same measures were 4.2 µM, 10 µM and 24 µM.
Consider `CC(C)(C)OC(=O)N[C@@H](Cc1ccccc1)C(=O)N(Cc1ccccc1)C1(C(=O)NCc2ccccc2)CCN(C(=O)OC(C)(C)C)CC1`, for which the results for the IC50 in the assay on L1210, in the assay on CCRF-CEM and in the assay on HeLa were 5 µM, 5.7 µM and 13 µM, respectively.
For `CC[C@@H](C)[C@H](NC(=O)OCc1ccccc1)C(=O)N(Cc1ccccc1)C1(C(=O)NCc2ccccc2)CCN(C(=O)OC(C)(C)C)CC1` the same measures were 5.1 µM, 6.8 µM and 11 µM.
On the same counts, the results for `CC(C)(C)NC(=O)C1(N(C(=O)[C@H](Cc2ccccc2)NC(=O)OCc2ccccc2)C2CC2)CCN(Cc2ccccc2)CC1` are 6.6 µM, 6 µM and 26 µM.
On the same counts, the results for `CC(C)(C)NC(=O)C1(N(C(=O)[C@H](Cc2ccccc2)NC(=O)OC(C)(C)C)C2CC2)CCN(Cc2ccccc2)CC1` are 14 µM, 19 µM and 20 µM.
As for `CC(C)(C)NC(=O)C1(N(C(=O)[C@H](Cc2ccccc2)NC(=O)OC(C)(C)C)C2CC2)CCN(C(=O)OC(C)(C)C)CC1`, the IC50 in the assay on L1210 was found to be 14 µM; in the assay with CCRF-CEM, 19 µM; in the assay with HeLa, 20 µM.
For `COC(=O)C[C@H](NC(=O)OCc1ccccc1)C(=O)N(C1CC1)C1(C(=O)NCc2ccccc2)CCN(Cc2ccccc2)CC1` the same measures were 5.3 µM, 6.2 µM and 4.7 µM.
